According to ChEMBL document CHEMBL3627669, “Wittig derivatization of sesquiterpenoid polygodial leads to cytostatic agents with activity against drug resistant cancer cells and capable of pyrrolylation of primary amines” (2015):
The source made the active and inactive calls. No cut-off for these calls is given here.

Tests used:
U-373MG ATCC [1] = test: Cytotostatic activity on human U373 cells assessed as change in cell morphology at 25 uM after 72 hrs by videomicroscopic analysis; format: functional, cell-based
Glioma cell [2] = test: Cytotoxicity against cdkn2a-deficient EGFRvIII amplified mouse neurosphere glioma cells using bis-AAF-R110 as substrate at 20 uM preincubated for 24 hrs followed by substrate addition measured after 2 hrs by fluorescence analysis; format: functional, cell-based
How it was run: (§1)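 GBM neurosphere primary cultures carrying cdkn2a deletion with PDGFB or EGFRvIII amplification. Plated at 0.015×10^6 cells/well, 5 replicates per condition, in DMEM-F12 without phenol red. Cell suspension then mixed with bis-AAF-R110 substrate for 2 h at 37 °C and fluorescence read at 485/520 nm. After blank subtraction, signals were normalized to vehicle (=1) to give fold relative cytotoxicity. Mean ± SD of two independent experiments.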

SCC-25 = test: Cytotoxicity against cisplatin-resistant human SCC25 cells assessed as growth inhibition; format: functional, cell-based
SK-MEL-28 = test: Cytotoxicity against human SK-MEL-28 cells assessed as growth inhibition incubated for 72 hrs by MTT assay; format: functional; conditions: SK-MEL-28, 72 h
How it was run: (§2)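 MTT assay. Stocks of 100 or 50 mM in DMSO. Cells seeded at line-dependent density, grown 24–72 h, then treated across […] for 72 h. Negative control 0.1% DMSO, positive control 1 μM phenylarsine oxide. GI50 is the concentration reducing viability 50% relative to control, averaged over experiments each run in sextuplicate.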

Glioma cell [3] = test: Cytotoxicity against cdkn2a-deficient mouse neurosphere glioma cells at 20 uM after 24 hrs; format: functional, cell-based
MCF7 = test: Cytotoxicity against human MCF7 cells assessed as growth inhibition incubated for 72 hrs by MTT assay; format: functional; conditions: MCF7, 72 h; how it was run: as §2
Glioma cell [4] = test: Cytotoxicity against cdkn2a/TRPV1 doubly deficient PDGFB amplified mouse neurosphere glioma cells using bis-AAF-R110 as substrate at 20 uM preincubated for 24 hrs followed by substrate addition measured after 2 hrs by fluorescence analysis; format: functional, cell-based; how it was run: as §1
[5] = Cytotoxicity against human MES-SA cells assessed as growth inhibition incubated for 48 hrs by MTT assay; format: functional
How it was run: (§3)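 MTT assay on MES-SA and MES-SA/Dx5 uterine sarcoma cells in RPMI-1640 with 10% FBS. Dx5 cells were selected by stepwise doxorubicin exposure from 100 to 500 nM and maintained in 500 nM doxorubicin. Cells treated 48 h. GI50 is the concentration reducing viability 50% relative to DMSO control, from two independent experiments with 4 replicates each.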

[6] = Cytotoxicity against human U373 cells assessed as growth inhibition incubated for 72 hrs by MTT assay; format: functional, U-373MG ATCC; conditions: U373 MG; how it was run: as §2
PC-3 = test: Cytotoxicity against docetaxel-resistant human PC3 cells assessed as growth inhibition; format: functional, cell-based
[7] = Cytotoxicity against human Hs683 cells assessed as growth inhibition incubated for 72 hrs by MTT assay; format: functional; conditions: Hs 683, 72 h; how it was run: as §2
[8] = target: Transient receptor potential cation channel subfamily V member 1 (Rattus norvegicus) (UniProt O35433); test: Displacement of [3H]-RTX from vanilloid site of TRPV1 receptor in rat spinal cord at 10 uM incubated for 60 mins by scintillation counting analysis
Sequence of Transient receptor potential cation channel subfamily V member 1 (Rattus norvegicus) (O35433 whole entry): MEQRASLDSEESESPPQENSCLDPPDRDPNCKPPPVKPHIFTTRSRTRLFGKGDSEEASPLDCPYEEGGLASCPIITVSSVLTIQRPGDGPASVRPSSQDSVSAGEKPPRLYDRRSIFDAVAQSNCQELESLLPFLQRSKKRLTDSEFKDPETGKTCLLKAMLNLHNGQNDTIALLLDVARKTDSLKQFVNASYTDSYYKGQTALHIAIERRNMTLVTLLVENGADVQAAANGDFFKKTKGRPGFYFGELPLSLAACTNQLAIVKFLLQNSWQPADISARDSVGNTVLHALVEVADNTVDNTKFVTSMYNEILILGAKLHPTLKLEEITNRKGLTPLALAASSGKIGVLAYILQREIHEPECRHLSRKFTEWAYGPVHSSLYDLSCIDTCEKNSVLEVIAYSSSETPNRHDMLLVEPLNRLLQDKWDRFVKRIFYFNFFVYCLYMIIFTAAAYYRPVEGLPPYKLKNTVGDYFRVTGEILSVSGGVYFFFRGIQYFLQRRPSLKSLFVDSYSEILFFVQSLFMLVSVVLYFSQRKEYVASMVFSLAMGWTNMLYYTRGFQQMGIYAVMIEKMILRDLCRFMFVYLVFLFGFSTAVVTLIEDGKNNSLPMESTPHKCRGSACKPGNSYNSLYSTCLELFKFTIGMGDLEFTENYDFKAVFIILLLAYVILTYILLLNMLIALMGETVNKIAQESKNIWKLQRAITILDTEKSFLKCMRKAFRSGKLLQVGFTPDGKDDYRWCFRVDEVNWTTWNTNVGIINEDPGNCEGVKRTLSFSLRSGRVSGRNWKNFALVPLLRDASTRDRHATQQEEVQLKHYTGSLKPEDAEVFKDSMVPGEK
How it was run: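 Rat spinal cord homogenized in buffer A (pH 7.4, HEPES/sucrose salts). Membranes collected from a 35,000g spin. Binding run with 0.5 mg/mL membranes, 0.25 mg/mL BSA, 2 nM [3H]-RTX, and compound at 10 μM, for 60 min at 37 °C. Nonspecific binding defined with 100 μM unlabeled RTX. Reaction stopped on ice with α1-acid glycoprotein, then centrifuged and the pellet counted by scintillation. Result is % specific binding, mean ± SEM of 3 experiments.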

SCC-4 = test: Cytotoxicity against docetaxel-resistant human SCC4 cells assessed as growth inhibition; format: functional, cell-based
[9] = Cytotoxicity against human MES-SA/Dx5 cells assessed as growth inhibition incubated for 48 hrs by MTT assay; format: functional; conditions: MES-SA/Dx5, 48 h; how it was run: as §3
A549 = test: Cytotoxicity against human A549 cells assessed as growth inhibition incubated for 72 hrs by MTT assay; format: functional; conditions: A549, 72 h; how it was run: as §2
[10] = target: Transient receptor potential cation channel subfamily V member 1 (Homo sapiens) (UniProt Q8NER1); test: Activity at TRPV1 in human MDA-MB--231 cells assessed as sustained and asynchronous increase in cytosolic Ca2+ level at 20 uM by FURA2-based fluorescence imaging analysis; format: cell-based
Sequence of Transient receptor potential cation channel subfamily V member 1 (Homo sapiens) (Q8NER1 whole entry): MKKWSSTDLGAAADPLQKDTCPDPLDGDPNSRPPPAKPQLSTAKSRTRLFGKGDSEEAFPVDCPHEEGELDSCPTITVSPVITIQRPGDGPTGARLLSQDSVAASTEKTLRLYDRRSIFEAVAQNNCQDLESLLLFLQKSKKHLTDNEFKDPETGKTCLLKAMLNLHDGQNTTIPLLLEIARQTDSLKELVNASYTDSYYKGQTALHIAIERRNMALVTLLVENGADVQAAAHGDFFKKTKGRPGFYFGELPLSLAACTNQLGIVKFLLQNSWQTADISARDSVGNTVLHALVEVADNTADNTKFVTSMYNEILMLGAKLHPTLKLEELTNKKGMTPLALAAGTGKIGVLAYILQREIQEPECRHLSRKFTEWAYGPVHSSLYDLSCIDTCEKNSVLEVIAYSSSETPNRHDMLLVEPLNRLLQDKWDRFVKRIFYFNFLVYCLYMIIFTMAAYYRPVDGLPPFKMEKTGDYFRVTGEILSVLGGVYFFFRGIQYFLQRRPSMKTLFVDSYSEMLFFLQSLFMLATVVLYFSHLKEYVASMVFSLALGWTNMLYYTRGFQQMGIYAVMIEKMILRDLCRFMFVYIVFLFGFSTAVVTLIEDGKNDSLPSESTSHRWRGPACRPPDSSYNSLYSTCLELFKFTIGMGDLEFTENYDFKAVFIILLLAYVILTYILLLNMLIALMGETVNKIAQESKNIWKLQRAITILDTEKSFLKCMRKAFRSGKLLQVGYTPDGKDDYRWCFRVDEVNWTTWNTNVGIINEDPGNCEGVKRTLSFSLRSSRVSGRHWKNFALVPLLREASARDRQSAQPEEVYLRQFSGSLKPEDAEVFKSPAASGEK

U-373MG ATCC [11] = test: Cytotostatic activity on human U373 cells assessed as change in cell morphology at 100 uM after 72 hrs by videomicroscopic analysis; format: functional, cell-based
[12] = target: Transient receptor potential cation channel subfamily V member 1 (Homo sapiens) (UniProt Q8NER1); test: Activity at TRPV1 in human MDA-MB--231 cells assessed as transient and synchronous increase in cytosolic Ca2+ level at 80 uM by FURA2-based fluorescence imaging analysis; format: cell-based
[13] = target: Transient receptor potential cation channel subfamily V member 1 (Homo sapiens) (UniProt Q8NER1); test: Activity at TRPV1 in human MDA-MB--231 cells assessed as transient and synchronous increase in cytosolic Ca2+ level at 80 uM in presence of TRPV1 blocker capsazepine by FURA2-based fluorescence imaging analysis; format: cell-based
U-373MG ATCC [14] = test: Cytotoxicity against human U373 cells assessed as necrotic and late apoptotic cells at 100 uM after 72 hrs by Trypan blue assay; format: functional, cell-based
How it was run: (§4)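 U373 cells treated 72 h, stained with trypan blue and imaged. Cells were then fixed with ice-cold methanol and restained as an internal positive control. Single experiment in triplicate.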

Glioma cell [15] = test: Cytotoxicity against cdkn2a/TRPV1 doubly deficient PDGFB amplified mouse neurosphere glioma cells using bis-AAF-R110 as substrate at 10 uM preincubated for 24 hrs followed by substrate addition measured after 2 hrs by fluorescence analysis; format: functional, cell-based
How it was run: (§5)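 Primary glioma neurosphere cultures were plated at 0.015×10^6 cells/well (5 replicates) in phenol red-free DMEM-F12. Cells were mixed with bis-AAF-R110 and incubated 2 h at 37 °C, with fluorescence read at 485/520 nm. Signal was blank-subtracted and expressed as fold change over vehicle (mean ± SD, two independent experiments).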

Glioma cell [16] = test: Cytotoxicity against cdkn2a-deficient EGFRvIII amplified mouse neurosphere glioma cells using bis-AAF-R110 as substrate at 10 uM preincubated for 24 hrs followed by substrate addition measured after 2 hrs by fluorescence analysis; format: functional, cell-based; how it was run: as §5
Glioma cell [17] = test: Cytotoxicity against cdkn2a-deficient mouse neurosphere glioma cells at 10 uM after 24 hrs; format: functional, cell-based; how it was run: as §5
U-373MG ATCC [18] = test: Cytotostatic activity on human U373 cells assessed as change in cell morphology at 35 uM after 72 hrs by videomicroscopic analysis; format: functional, cell-based
U-373MG ATCC [19] = test: Cytotoxicity against human U373 cells assessed as necrotic and late apoptotic cells at 35 uM after 72 hrs by Trypan blue assay; format: functional, cell-based; how it was run: as §4

Row | SMILES | GI50 (SK-MEL-28) [µM] | GI50 (MCF7) [µM] | GI50 [6] [µM] | GI50 [7] [µM] | GI50 (A549) [µM] | further results
1 | COC(=O)/C=C/C1=CC[C@H]2C(C)(C)CCC[C@]2(C)[C@H]1C=O | 27 | 7 | 22 | 24 | 21 | Activity (U-373MG ATCC [1]): Active; growth inhibition (GI) (Glioma cell [2]): Active; growth inhibition (GI) (SCC-25): Active; growth inhibition (GI) (Glioma cell [3]): Active; growth inhibition (GI) (Glioma cell [4]): Active; GI50 [5]: 40 µM; growth inhibition (GI) (PC-3): Active; Activity [8]: inactive; growth inhibition (GI) (SCC-4): Active; GI50 [9]: 45 µM; Activity [10]: Active
2 | CC1(C)CCC[C@]2(C)[C@@H](C=O)C(/C=C/C(=O)OCc3ccccc3)=CC[C@@H]12 | 39 | 27 | 39 | 31 | 28 | –
3 | CCOC(=O)/C(C)=C/C1=CC[C@H]2C(C)(C)CCC[C@]2(C)[C@H]1C=O | 37 | 27 | 37 | 28 | 26 | –
4 | CC(C)(C)OC(=O)/C=C/C1=CC[C@H]2C(C)(C)CCC[C@]2(C)[C@H]1C=O | 41 | 32 | 40 | 29 | 29 | –
5 | CC(=O)/C=C/C1=CC[C@H]2C(C)(C)CCC[C@]2(C)[C@H]1C=O | 28 | 20 | 25 | 22 | 24 | –
6 | CC1(C)CCC[C@]2(C)[C@@H](C=O)C(/C=C/C#N)=CC[C@@H]12 | 42 | 31 | 36 | 28 | 27 | –
7 | COC(=O)/C=C/C=C/C1=CC[C@H]2C(C)(C)CCC[C@]2(C)[C@H]1C=O | 25 | 31 | 27 | 12 | 29 | –
8 | CC1(C)CCC[C@]2(C)[C@@H](C=O)C(C=O)=CC[C@@H]12 [POLYGODIAL] | 65 | 75 | > 100 | 95 | 90 | Activity (U-373MG ATCC [11]): inactive; Activity [12]: Active; Activity [13]: inactive; inhibition [8]: 76%; Activity (U-373MG ATCC [14]): Active
9 | C=C(C)[C@@H]1CCC(C)=C[C@H]1c1c(O)cc(CCCCC)cc1O | – | – | – | – | – | growth inhibition (GI) (Glioma cell [15]): inactive; growth inhibition (GI) (Glioma cell [16]): Active; growth inhibition (GI) (Glioma cell [17]): Active
10 | CC(=O)O[C@H]1C(=O)[C@@]2(C)[C@H]([C@H](OC(=O)c3ccccc3)[C@]3(O)C[C@H](OC(=O)[C@H](O)[C@@H](NC(=O)c4ccccc4)c4ccccc4)C(C)=C1C3(C)C)[C@]1(OC(C)=O)CO[C@@H]1C[C@@H]2O [PACLITAXEL] | – | – | – | – | – | GI50 [5]: 0.007 µM; GI50 [9]: 10 µM
11 | CC[C@]1(O)C[C@@H]2CN(CCc3c([nH]c4ccccc34)[C@@](C(=O)OC)(c3cc4c(cc3OC)N(C)[C@H]3[C@@](O)(C(=O)OC)[C@H](OC(C)=O)[C@]5(CC)C=CCN6CC[C@]43[C@@H]65)C2)C1 [VINBLASTINE] | – | – | – | – | – | GI50 [5]: 0.006 µM; GI50 [9]: 5 µM
12 | C#CCCCOC(=O)/C=C/C1=CC[C@H]2C(C)(C)CCC[C@]2(C)[C@H]1C=O | 36 | 30 | 35 | 33 | 30 | Activity (U-373MG ATCC [18]): Active; Activity (U-373MG ATCC [19]): inactive
13 | CCOC(=O)/C=C/C1=CC[C@H]2C(C)(C)CCC[C@]2(C)[C@H]1C=O | 29 | 30 | 37 | 29 | 25 | –
